Our source for the ID50 and fold change (FC) values is ChEMBL document CHEMBL3244036, “Inhibition of beef-brain and dog-heart (Na+ + k+) activated adenosine triphosphatase by carbon-3 branched cardenolides” (J Med Chem, 1978).

The structures appear in SMILES notation.

The species entered for assay [1] is Bos taurus. Briefly: Inhibition of beef-brain Na(+)/K(+) ATPase assessed as oxidation of NADH using ATP substrate preincubated for 5 mins. The gist of the method:
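Microsomal enzyme from frozen, partially thawed beef brain. Pyruvate kinase/lactate dehydrogenase-coupled system with inhibitor (in water, or DMSO made up with water) preincubated 5 min before adding ATP. NADH oxidation followed photometrically. Final volume 2.95 mL. At least four roughly log-equidistant concentrations, each in duplicate or triplicate. IC50 from linear regression of % inhibition against log concentration.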

The species named for a further assay is Canis lupus familiaris. Briefly: Inhibition of dog-heart microsomal Na(+)/K(+) ATPase using ATP substrate. In short, it runs like this: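 Microsomal enzyme from frozen dog heart in Tris-HCl pH 7.4 containing MgCl2, KCl and NaCl. Preincubated with inhibitor for 5 min, then pyruvate kinase, lactate dehydrogenase, phosphoenolpyruvate and NADH added. Reaction started with ATP; NADH oxidation read photometrically. At least four log-spaced concentrations, each in duplicate or triplicate. Linear regression of % inhibition against log concentration.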

For assay [2], the species on record is Bos taurus. Briefly: Inhibition of beef-brain Na(+)/K(+) ATPase assessed as oxidation of NADH using ATP substrate at 5 uM preincubated for 5 mins relative to digitoxigenin.

Consider `CC[C@@]1(O)CC[C@@]2(C)[C@H](CC[C@@H]3[C@@H]2CC[C@]2(C)[C@@H](C4=CC(=O)OC4)CC[C@]32O)C1`, for which the ID50 in the assay listed under Bos taurus [1] was 6.4 µmol. In the case of `C[C@@]1(O)CC[C@@]2(C)[C@H](CC[C@@H]3[C@@H]2CC[C@]2(C)[C@@H](C4=CC(=O)OC4)CC[C@]32O)C1`, the ID50 in the assay filed under Bos taurus [1] came out at 11.4 µmol. Regarding `C[C@]12CC[C@@](O)(C(O)CO)C[C@H]1CC[C@@H]1[C@@H]2CC[C@]2(C)[C@@H](C3=CC(=O)OC3)CC[C@]12O` (some centres not stated), the results for the ID50 in the assay listed under Bos taurus [1] and in the assay listed under Canis lupus familiaris were 15.4 µmol and 7.8 µmol, respectively. In the assay filed under Bos taurus [2], the fold change (FC) was 100. In the case of `C[C@]12CC[C@H](O)C[C@H]1CC[C@@H]1[C@@H]2CC[C@]2(C)[C@@H](C3=CC(=O)OC3)CC[C@]12O`, the ID50 in the assay filed under Bos taurus [1] turned out to be 0.096 µmol; in the assay listed under Canis lupus familiaris, 0.035 µmol. For `C[C@]12CC[C@](O)(CC(O)CO)C[C@H]1CC[C@@H]1[C@@H]2CC[C@]2(C)[C@@H](C3=CC(=O)OC3)CC[C@]12O` (some centres not stated), the ID50 in the assay filed under Bos taurus [1] is 2.34 µmol.

As for `C[C@]12CC[C@](O)(C(O)CO)C[C@H]1CC[C@@H]1[C@@H]2CC[C@]2(C)[C@@H](C3=CC(=O)OC3)CC[C@]12O` (some centres not stated), in the assay listed under Bos taurus [1], the ID50 is 1.7 µmol.

Consider `C[C@]12CC[C@](O)(CC3CO3)C[C@H]1CC[C@@H]1[C@@H]2CC[C@]2(C)[C@@H](C3=CC(=O)OC3)CC[C@]12O` (some centres not stated), for which the ID50 in the assay filed under Bos taurus [1] is 4.06 µmol. For `C=CC[C@]1(O)CC[C@@]2(C)[C@H](CC[C@@H]3[C@@H]2CC[C@]2(C)[C@@H](C4=CC(=O)OC4)CC[C@]32O)C1`, the figures for the ID50 in the assay filed under Bos taurus [1] and in the assay filed under Canis lupus familiaris were 1.25 µmol and 0.55 µmol, respectively. For the same molecule, the fold change (FC) in the assay listed under Bos taurus [2] was determined as 100. As to `C=C[C@@]1(O)CC[C@@]2(C)[C@H](CC[C@@H]3[C@@H]2CC[C@]2(C)[C@@H](C4=CC(=O)OC4)CC[C@]32O)C1`, the ID50 in the assay listed under Bos taurus [1] is 6.68 µmol. Turning to `C[C@]12CC[C@](O)(C3CO3)C[C@H]1CC[C@@H]1[C@@H]2CC[C@]2(C)[C@@H](C3=CC(=O)OC3)CC[C@]12O` (some centres not stated), the ID50 in the assay filed under Bos taurus [1] came to 3.17 µmol. Consider `C[C@]12CC[C@@](O)(CC3CO3)C[C@H]1CC[C@@H]1[C@@H]2CC[C@]2(C)[C@@H](C3=CC(=O)OC3)CC[C@]12O` (some centres not stated), for which the results for the ID50 in the assay listed under Bos taurus [1] and in the assay filed under Canis lupus familiaris were 3.65 µmol and 1.69 µmol, respectively. In the assay listed under Bos taurus [2], the fold change (FC) came to 100.

As to `C[C@]12CC[C@@]3(CO3)C[C@H]1CC[C@@H]1[C@@H]2CC[C@]2(C)[C@@H](C3=CC(=O)OC3)CC[C@]12O`, the ID50 in the assay listed under Bos taurus [1] came out at 0.71 µmol; in the assay listed under Canis lupus familiaris, 0.275 µmol. In the assay filed under Bos taurus [2], the fold change (FC) is 100. As for `C#C[C@@]1(O)CC[C@@]2(C)[C@H](CC[C@@H]3[C@@H]2CC[C@]2(C)[C@@H](C4=CC(=O)OC4)CC[C@]32O)C1`, in the assay filed under Bos taurus [1], the ID50 came out at 2.11 µmol. As to `C#C[C@]1(O)CC[C@@]2(C)[C@H](CC[C@@H]3[C@@H]2CC[C@]2(C)[C@@H](C4=CC(=O)OC4)CC[C@]32O)C1`, the values for the ID50 in the assay listed under Bos taurus [1] and in the assay listed under Canis lupus familiaris were 0.25 µmol and 0.12 µmol, respectively. In addition, in the assay listed under Bos taurus [2], the fold change (FC) came out at 100. Consider `C[C@]12CC[C@]3(CO3)C[C@H]1CC[C@@H]1[C@@H]2CC[C@]2(C)[C@@H](C3=CC(=O)OC3)CC[C@]12O`, for which, in the assay filed under Bos taurus [1], the ID50 stood at 0.74 µmol. With `C=C[C@]1(O)CC[C@@]2(C)[C@H](CC[C@@H]3[C@@H]2CC[C@]2(C)[C@@H](C4=CC(=O)OC4)CC[C@]32O)C1`, the ID50 in the assay listed under Bos taurus [1] worked out at 0.31 µmol; in the assay filed under Canis lupus familiaris, 0.092 µmol. Besides, the fold change (FC) in the assay listed under Bos taurus [2] was 100. Consider `C=CC[C@@]1(O)CC[C@@]2(C)[C@H](CC[C@@H]3[C@@H]2CC[C@]2(C)[C@@H](C4=CC(=O)OC4)CC[C@]32O)C1`, for which the ID50 in the assay listed under Bos taurus [1] is 5.81 µmol. With `C[C@]1(O)CC[C@@]2(C)[C@H](CC[C@@H]3[C@@H]2CC[C@]2(C)[C@@H](C4=CC(=O)OC4)CC[C@]32O)C1`, the ID50 in the assay filed under Bos taurus [1] was determined as 0.92 µmol; in the assay listed under Canis lupus familiaris it was 0.32 µmol. Besides, the fold change (FC) in the assay filed under Bos taurus [2] was 100. Taken in the same sequence, the figures for `C[C@]12CC[C@@](O)(CC(O)CO)C[C@H]1CC[C@@H]1[C@@H]2CC[C@]2(C)[C@@H](C3=CC(=O)OC3)CC[C@]12O` (some centres not stated) were 7.66 µmol, 4.44 µmol and 100.

Consider `C[C@]12CC[C@@H](O)C[C@H]1CC[C@@H]1[C@@H]2CC[C@]2(C)[C@@H](C3=CC(=O)OC3)CC[C@]12O`, for which the ID50 in the assay filed under Bos taurus [1] was determined as 1.17 µmol. As for `C[C@]12CC[C@@](O)(c3ccccc3)C[C@H]1CC[C@@H]1[C@@H]2CC[C@]2(C)[C@@H](C3=CC(=O)OC3)CC[C@]12O`, the ID50 in the assay listed under Bos taurus [1] came to 2.11 µmol; in the assay listed under Canis lupus familiaris it was 0.6 µmol. Also, the fold change (FC) in the assay filed under Bos taurus [2] stood at 100. As for `C[C@]12CC[C@](O)(c3ccccc3)C[C@H]1CC[C@@H]1[C@@H]2CC[C@]2(C)[C@@H](C3=CC(=O)OC3)CC[C@]12O`, the ID50 in the assay filed under Bos taurus [1] is 5.81 µmol.

With `CC[C@]1(O)CC[C@@]2(C)[C@H](CC[C@@H]3[C@@H]2CC[C@]2(C)[C@@H](C4=CC(=O)OC4)CC[C@]32O)C1`, the ID50 in the assay filed under Bos taurus [1] was 2.15 µmol; in the assay filed under Canis lupus familiaris it was 0.73 µmol. In addition, the fold change (FC) in the assay listed under Bos taurus [2] stood at 100. `C[C@]12CC[C@@](O)(C3CO3)C[C@H]1CC[C@@H]1[C@@H]2CC[C@]2(C)[C@@H](C3=CC(=O)OC3)CC[C@]12O` (some centres not stated): the ID50 was determined as 2.03 µmol in the assay filed under Bos taurus [1] and 1.1 µmol in the assay filed under Canis lupus familiaris. Besides, the fold change (FC) in the assay filed under Bos taurus [2] stood at 100.
